Tests used:
HepG2 cells [1] = assay: MTT cytotoxicity assay against HepG2 cells; assay type: cell-based; details: read-out: IC50 ± SD HepG2, mean ± SD of three independent trials
Summary of the method: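 HepG2 cells (NCI Cairo) grown in RPMI-1640 with L-glutamine, 10% FBS and 1% penicillin–streptomycin at 37 °C, 5% CO2. Plated in triplicate at 5 × 10^4 cells; next day treated at 0.01, 0.1, 1, 10 and 100 μM. Viability measured by MTT relative to control, IC50 computed. Mean ± SD of three independent trials.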

[2] = tested on: apoptosis-related genes (P53, Bax, caspases 3, 8, 9, BCL-2) in HepG2 cells; assay: RT-PCR gene expression of apoptosis-related genes in HepG2 cells; assay type: cell-based; details: HepG2, IC50, 48 h, normalized to β-actin
HepG2 cells [3] = assay: Cell cycle analysis by flow cytometry in HepG2 cells; assay type: cell-based; details: HepG2, treated at IC50 for 48 h
Summary of the method: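 Flow cytometric cell-phase distribution of HepG2 cells. Cells were left untreated or given test compound at its IC50 for 48 h. Data are mean ± SD of three independent runs.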

EGFR = EGFR (Homo sapiens, UniProt P00533); assay: EGFR-TK enzyme inhibition; assay type: biochemical; details: for percentage of inhibition of EGFR: concentration not given
EGFR, sequence (P00533 25-1210): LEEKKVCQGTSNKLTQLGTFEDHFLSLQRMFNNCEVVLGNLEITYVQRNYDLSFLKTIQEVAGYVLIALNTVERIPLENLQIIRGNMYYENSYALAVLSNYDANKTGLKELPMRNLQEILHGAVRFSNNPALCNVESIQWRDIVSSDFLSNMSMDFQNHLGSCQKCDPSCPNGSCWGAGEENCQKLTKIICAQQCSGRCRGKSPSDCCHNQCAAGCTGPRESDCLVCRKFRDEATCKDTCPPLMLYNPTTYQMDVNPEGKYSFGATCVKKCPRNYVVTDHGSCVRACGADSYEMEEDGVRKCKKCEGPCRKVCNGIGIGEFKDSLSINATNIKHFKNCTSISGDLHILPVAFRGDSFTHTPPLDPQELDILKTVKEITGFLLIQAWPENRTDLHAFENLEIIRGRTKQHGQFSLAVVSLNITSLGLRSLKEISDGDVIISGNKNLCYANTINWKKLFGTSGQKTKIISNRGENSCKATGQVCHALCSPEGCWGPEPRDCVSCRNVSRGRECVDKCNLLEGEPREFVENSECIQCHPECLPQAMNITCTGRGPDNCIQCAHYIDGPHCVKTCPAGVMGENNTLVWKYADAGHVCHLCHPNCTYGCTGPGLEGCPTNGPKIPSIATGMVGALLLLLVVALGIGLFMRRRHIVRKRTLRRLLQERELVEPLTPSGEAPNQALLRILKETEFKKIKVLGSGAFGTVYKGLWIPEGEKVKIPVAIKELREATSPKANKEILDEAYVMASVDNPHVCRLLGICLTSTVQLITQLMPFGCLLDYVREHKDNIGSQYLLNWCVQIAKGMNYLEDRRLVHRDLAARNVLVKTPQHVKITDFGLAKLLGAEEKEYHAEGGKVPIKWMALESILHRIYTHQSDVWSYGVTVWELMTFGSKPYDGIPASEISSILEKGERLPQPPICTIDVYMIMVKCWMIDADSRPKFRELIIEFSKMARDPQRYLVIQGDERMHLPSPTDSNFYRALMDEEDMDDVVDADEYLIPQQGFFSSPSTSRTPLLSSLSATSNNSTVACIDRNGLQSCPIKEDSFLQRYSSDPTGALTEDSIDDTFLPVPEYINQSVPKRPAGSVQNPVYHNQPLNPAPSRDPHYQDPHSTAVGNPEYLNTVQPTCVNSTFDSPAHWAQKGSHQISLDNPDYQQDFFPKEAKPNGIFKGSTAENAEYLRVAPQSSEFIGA

PARP-1 = PARP-1 (Homo sapiens, UniProt P09874); assay: PARP-1 enzyme inhibition; assay type: biochemical; details: for percentage of inhibition of PARP-1: concentration not given
PARP-1, sequence (P09874 whole entry): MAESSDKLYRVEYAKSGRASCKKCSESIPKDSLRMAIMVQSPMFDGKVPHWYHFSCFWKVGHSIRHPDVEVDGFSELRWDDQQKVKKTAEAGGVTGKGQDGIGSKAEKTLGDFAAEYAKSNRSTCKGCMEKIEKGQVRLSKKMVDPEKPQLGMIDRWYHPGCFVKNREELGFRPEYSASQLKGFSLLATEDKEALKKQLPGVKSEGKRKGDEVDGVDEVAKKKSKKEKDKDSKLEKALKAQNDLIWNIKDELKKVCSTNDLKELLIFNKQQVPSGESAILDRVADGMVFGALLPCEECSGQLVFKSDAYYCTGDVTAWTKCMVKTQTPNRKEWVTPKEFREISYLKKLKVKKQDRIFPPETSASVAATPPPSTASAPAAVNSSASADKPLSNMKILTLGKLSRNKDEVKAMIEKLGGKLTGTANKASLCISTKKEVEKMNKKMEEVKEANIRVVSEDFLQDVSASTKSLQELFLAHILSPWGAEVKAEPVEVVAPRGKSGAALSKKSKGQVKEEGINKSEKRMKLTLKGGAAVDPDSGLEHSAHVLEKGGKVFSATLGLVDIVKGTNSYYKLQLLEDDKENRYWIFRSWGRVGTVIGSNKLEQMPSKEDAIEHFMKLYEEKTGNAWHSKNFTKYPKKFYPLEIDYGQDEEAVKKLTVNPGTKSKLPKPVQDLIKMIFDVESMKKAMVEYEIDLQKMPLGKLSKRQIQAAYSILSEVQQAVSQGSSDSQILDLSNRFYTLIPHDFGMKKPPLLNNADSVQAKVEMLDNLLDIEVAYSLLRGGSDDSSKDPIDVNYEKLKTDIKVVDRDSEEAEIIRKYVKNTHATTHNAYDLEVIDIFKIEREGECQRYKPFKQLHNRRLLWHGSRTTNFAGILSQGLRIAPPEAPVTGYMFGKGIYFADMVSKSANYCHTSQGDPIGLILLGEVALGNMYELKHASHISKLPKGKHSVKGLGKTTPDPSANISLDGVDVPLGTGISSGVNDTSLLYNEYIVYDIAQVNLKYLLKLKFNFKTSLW

HepG2 cells [4] = assay: Annexin V/PI staining flow cytometry; assay type: cell-based; details: HepG2, treated at IC50 for 48 h

SMILES | IC50 (EGFR) | percentage of inhibition of EGFR (EGFR) | IC50 (PARP-1) | percentage of inhibition of PARP-1 (PARP-1) | IC50 (HepG2 cells [1]) | also measured
Cc1c(C(=O)/C=C/c2cc3ccccc3s2)nnn1-c1c(Cl)cc(Cl)cc1Cl [1b, (E)-3-(Benzo[b]thiophen-2-yl)-1-(5-methyl-1-(2,4,6-trichlorophenyl)-1H-1,2,3-triazol-4-yl)prop-2-en-1-one] | – | – | – | – | 8500 ± 400 nM | –
Cc1c(C(=O)[C@H]2[C@H](c3cc4ccccc4o3)C3CCCN3[C@]23C(=O)Nc2cc(Cl)ccc23)nnn1-c1c(Cl)cc(Cl)cc1Cl (stereo partly drawn) [4a, (1′S,2′S,3R)-1′-(Benzofuran-2-yl)-6-chloro-2′-(5-methyl-1-(2,4,6-trichlorophenyl)-1H-1,2,3-triazole-4-carbonyl)-1′,2′,5′,6′,7′,7a′-hexahydrospiro[indoline-3,3′-pyrrolizin]-2-one] | 74.6 ± 1.8 nM | 94.1% | 2.01 ± 0.1 nM | 95.2% | – | Bax gene expression fold change ([2]; 2^−ΔΔCT): 4.6 fold; P53 gene expression fold change ([2]; 2^−ΔΔCT): 9.3 fold; caspase 3 gene expression fold change ([2]; 2^−ΔΔCT): 5.6 fold; caspase 8 gene expression fold change ([2]; 2^−ΔΔCT): 3.5 fold; caspase 9 gene expression fold change ([2]; 2^−ΔΔCT): 8.6 fold; BCL-2 gene expression (fold, decrease) ([2]; anti-apoptotic gene, decreased): 0.37 fold; cell population in S-phase (HepG2 cells [3]; control 30%): 33%; cell population in G2/M-phase (HepG2 cells [3]; control 34%): 42%; early apoptosis cell population (HepG2 cells [4]): 12.1%; induction of apoptosis versus untreated control (HepG2 cells [4]): 6.62 fold; late apoptosis cell population (HepG2 cells [4]): 0.95%; cells in necrosis (HepG2 cells [4]; untreated 0.61%): 0.58%; cell population in total apoptosis (HepG2 cells [4]; untreated 1.97%): 13.05%
Cc1c(C(=O)[C@H]2[C@H](c3cc4ccccc4o3)C3CCCN3[C@]23C(=O)Nc2ccc(F)cc23)nnn1-c1c(Cl)cc(Cl)cc1Cl (stereo partly drawn) [4g, (1′S,2′S,3R)-1′-(Benzofuran-2-yl)-5-fluoro-2′-(5-methyl-1-(2,4,6-trichlorophenyl)-1H-1,2,3-triazole-4-carbonyl)-1′,2′,5′,6′,7′,7a′-hexahydrospiro[indoline-3,3′-pyrrolizin]-2-one] | – | – | – | – | 8900 ± 300 nM | –

More lines, main results first:

IC50 (EGFR) | percentage of inhibition of EGFR (EGFR) | IC50 (PARP-1) | percentage of inhibition of PARP-1 (PARP-1) | SMILES | IC50 (HepG2 cells [1]) | also measured
85.3 ± 2.9 nM | 90.1% | 3.6 ± 0.3 nM | 81.2% | Cc1c(C(=O)[C@H]2[C@H](c3cc4ccccc4s3)C3CCCN3[C@]23C(=O)Nc2cc(Cl)ccc23)nnn1-c1c(Cl)cc(Cl)cc1Cl (stereo partly drawn) [4b, (1′S,2′S,3R)-1′-(Benzo[b]thiophen-2-yl)-6-chloro-2′-(5-methyl-1-(2,4,6-trichlorophenyl)-1H-1,2,3-triazole-4-carbonyl)-1′,2′,5′,6′,7′,7a′-hexahydrospiro[indoline-3,3′-pyrrolizin]-2-one] | – | –
116 ± 3.1 nM | 84.3% | 18.4 ± 1 nM | 86.6% | Cc1c(C(=O)[C@H]2[C@H](c3cc4ccccc4s3)C3CCCN3[C@]23C(=O)Nc2ccc(F)cc23)nnn1-c1c(Cl)cc(Cl)cc1Cl (stereo partly drawn) [4f, (1′S,2′S,3R)-1′-(Benzo[b]thiophen-2-yl)-5-fluoro-2′-(5-methyl-1-(2,4,6-trichlorophenyl)-1H-1,2,3-triazole-4-carbonyl)-1′,2′,5′,6′,7′,7a′-hexahydrospiro[indoline-3,3′-pyrrolizin]-2-one] | – | –
